Reference: ChEMBL document CHEMBL2380301, “Chemotherapy of leishmaniasis. Part XII: design, synthesis and bioevaluation of novel triazole integrated phenyl heteroterpenoids as antileishmanial agents” (Bioorg Med Chem Lett, 2013)

Experiments:
[1] = Selectivity index, ratio of CC50 for african green monkey Vero cells to IC50 for amastigotes of Leishmania donovani; format: functional
Method in brief: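 Ratio of CC50 on Vero cells (72 h MTT) to IC50 on intramacrophage L. donovani amastigotes in luciferase-expressing J-774A.1 infections (72 h). Both values are means of two independent experiments.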

Leishmania donovani [2] = experiment: Antileishmanial activity against amastigotes of Leishmania donovani assessed as inhibition of parasite growth at 40 uM after 72 hrs by luciferase reporter assay; format: functional
Method in brief: (§1)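 J-774A.1 murine macrophages (4 × 10³/well) were seeded and grown 24 h, then infected with luciferase-transfected L. donovani promastigotes (4 × 10⁴/well) that transformed intracellularly into amastigotes. Compounds at […] were added for 72 h. After supernatant removal, cells were taken up in PBS with Steady-Glo and luminescence read. Inhibition was calculated against untreated controls. IC50 is the mean of two independent experiments.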

[3] = Cytotoxicity against african green monkey Vero cells after 72 hrs by MTT assay; format: cell-based; conditions: chlorocebus sabaeus
Method in brief: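 Vero monkey kidney […] were exposed to compounds for 72 h, and viable cells were detected with MTT by a modified Mosmann method. CC50 is the mean of two independent experiments.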

Leishmania donovani [4] = experiment: Antileishmanial activity against amastigotes of Leishmania donovani assessed as inhibition of parasite growth after 72 hrs by luciferase reporter assay; format: functional, organism-based; method in brief: as §1
Leishmania donovani [5] = experiment: Antileishmanial activity against Leishmania donovani infected in golden hamster assessed as inhibition of parasite multiplication at 50 mg/kg, ip qd for 5 days measured on day 7; format: functional; conditions: route intraperitoneal
Method in brief: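 Inbred golden hamsters of either sex, 40–45 g, infected intracardiacally with 1 × 10⁷ L. donovani amastigotes per animal. Dosing was 50 mg/kg ip for 5 days. Biopsies were taken on day 7 after the last dose and amastigotes counted by Giemsa staining. Counts were compared between treated and untreated animals and with the initial count in treated animals, and expressed as per cent inhibition.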

Row | Structure (SMILES) | Ratio CC50/IC50 [1] | inhibition at 40 µM (Leishmania donovani [2]) | CC50 at 72 h [3] | IC50 (Leishmania donovani [4]) | inhibition in vivo at 50 mg/kg (Leishmania donovani [5])
1 | CC1=C(/C=C/C(=O)/C=C/c2ccc(-n3cncn3)cc2)C(C)(C)CCC1 | 5 | 100% | 72.4 µM | 15.3 µM | 
2 | CC1=C(/C=C/C2=NN(c3ccccc3)C(c3ccc(-n4cncn4)cc3)C2)C(C)(C)CCC1 (centres undefined) | 18 | 100% | 112 µM | 6.4 µM | 79%
3 | CC1=C(/C=C/C2=NN(c3ccc(F)cc3)C(c3ccc(-n4cncn4)cc3)C2)C(C)(C)CCC1 (centres undefined) | 5 | 98.7% | 58.6 µM | 12.4 µM | 
4 | CC1=CCCC(C)(C)C1/C=C/C(=O)/C=C/c1ccc(-n2cncn2)cc1 (centres undefined) | 3 | 98.2% | 38.5 µM | 11.6 µM | 
5 | CC1=CCCC(C)(C)C1/C=C/C1=NN(c2ccccc2)C(c2ccc(-n3cncn3)cc2)C1 (centres undefined) | 32 | 98% | 296 µM | 9.2 µM | 58%
6 | CC1=CCCC(C)(C)C1/C=C/C1=NN(c2ccc(F)cc2)C(c2ccc(-n3cncn3)cc2)C1 (centres undefined) | 4 | 90.5% | 72.2 µM | 16.9 µM | 
7 | Clc1ccc(COC(Cn2ccnc2)c2ccc(Cl)cc2Cl)c(Cl)c1 (centres undefined) [MICONAZOLE] | 7 | 100% | 37.4 µM | 5.4 µM | 
8 | CCCCCCCCCCCCCCCCOP(=O)([O-])OCC[N+](C)(C)C [MILTEFOSINE] | 6 | 100% | 54.7 µM | 8.6 µM | 
